# Shown are actives, neighbours in structure and some others; about 1.8% of the full set was active somewhere.
# FAK inh: FAK (human) kinase inhibition; 97,000 tested, 0.84% active; biochemical FAK kinase activity assay; inhibition, %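 (tested at 7 µM)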; Q05397; AID 727; in the data active means inhibition above about 19%;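 further: 0% = DMSO and 100% = reference compound high control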
# Target sequence (Q05397 whole entry, looked up): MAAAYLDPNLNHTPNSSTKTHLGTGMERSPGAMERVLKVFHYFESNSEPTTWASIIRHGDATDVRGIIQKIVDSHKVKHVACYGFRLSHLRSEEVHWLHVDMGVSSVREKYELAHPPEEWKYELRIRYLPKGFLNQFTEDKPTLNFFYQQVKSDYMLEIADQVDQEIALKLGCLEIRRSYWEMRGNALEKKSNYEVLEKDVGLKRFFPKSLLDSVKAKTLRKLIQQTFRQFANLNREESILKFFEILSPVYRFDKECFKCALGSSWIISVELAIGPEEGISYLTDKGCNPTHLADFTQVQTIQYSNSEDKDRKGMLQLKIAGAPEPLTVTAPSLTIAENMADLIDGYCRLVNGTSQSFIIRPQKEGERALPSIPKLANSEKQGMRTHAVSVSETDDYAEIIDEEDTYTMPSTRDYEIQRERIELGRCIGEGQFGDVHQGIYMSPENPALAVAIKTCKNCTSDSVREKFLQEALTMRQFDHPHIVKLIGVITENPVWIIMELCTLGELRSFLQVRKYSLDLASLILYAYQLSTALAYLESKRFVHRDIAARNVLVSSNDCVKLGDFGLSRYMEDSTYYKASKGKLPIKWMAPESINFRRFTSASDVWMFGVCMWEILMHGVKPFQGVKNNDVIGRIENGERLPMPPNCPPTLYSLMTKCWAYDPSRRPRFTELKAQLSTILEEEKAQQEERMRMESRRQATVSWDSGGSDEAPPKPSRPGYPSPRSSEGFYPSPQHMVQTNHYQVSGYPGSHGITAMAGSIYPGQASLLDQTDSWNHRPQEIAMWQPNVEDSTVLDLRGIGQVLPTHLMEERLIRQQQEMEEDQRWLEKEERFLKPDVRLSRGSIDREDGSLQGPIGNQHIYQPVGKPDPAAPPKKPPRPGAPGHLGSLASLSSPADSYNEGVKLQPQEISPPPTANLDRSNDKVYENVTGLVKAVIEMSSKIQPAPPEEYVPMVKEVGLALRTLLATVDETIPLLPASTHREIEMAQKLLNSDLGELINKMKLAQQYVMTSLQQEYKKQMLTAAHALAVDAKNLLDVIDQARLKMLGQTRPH
# Rev-RRE block: inhibitors of HIV-1 Rev-RRE RNA interaction; P05866; Rev peptide-RRE RNA binding, FRET; inhibition, % at 8 µM; 97,000 tested, 0.79% active;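 active means inhibition above the screen-wide mean plus 3 SD, cut at about 35% in these data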;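 further: 0% = median DMSO wells and 100% = median Neomycin B control wells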
#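 assay system = Cy5-tagged RRE RNA duplex with fluorescein-tagged Rev peptide | incubation = 5 + 15 min at 25 °C | also added = labelled Rev peptide | measure = % inhibition of FRET ratio versus controls | benchmarks = DMSO wells as 0% and neomycin B wells as 100% inhibition | measured by = FRET fluorescence readout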
# LYP act: LYP (human) phosphatase activation. recombinant LYP, DiFMUP fluorescence; 0 = plate median, 100 = signal doubled. activation, % at 2 µM. 96,000 tested, 0.11% active. AID 697;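 active means activation at 2 µM above a set limit, the mean plus 5 SD, cut at about 37% in these data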
# LYP inh 2: blocks human PTPN22 phosphatase activity; Q9Y2R2; recombinant LYP catalytic domain, DiFMUP fluorescence; inhibition, % at 2 µM; 96,000 tested, 0.21% active;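 active means inhibition at 2 µM at or above a set limit, the screen mean plus 3 SD, cut at about 24% in these data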;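 further: 0% = DMSO with enzyme and 100% = enzyme fully blocked by orthovanadate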
# Starred values were filed as active, the others as inactive; [ ] = remark or other dose.
SMILES,FAK inh,Rev-RRE block,LYP act,LYP inh 2
O=C1N/C(=C/c2ccc(N3CCOCC3)cc2)C(=O)N1Cc1ccc(F)cc1,0.3,5.1,-4.0,3.0
Cc1ccc(N=Cc2cccc(O)c2O)c(C)c1,8.0,8.5,-14.4,14.9
O=C1/C(=C/Nc2ccc3c(c2)OCO3)CCc2ccccc21,1.2,45.8*,-2.8,2.4
COc1ccc(N=NC2=C(O)CC(C)(C)CC2=O)cc1,3.6,11.3,-4.2,5.8
c1ccc(CC2CCN(C3=Nc4cccc5cccc3c45)CC2)cc1,2.4,42.1*,15.7,-16.3
CC1=Nc2ccccc2/C1=C\c1nc(-c2ccccc2)oc1O,-0.4,54.1*,-5.6,3.2
Cc1ccc(C(=O)NCc2ccco2)cc1S(=O)(=O)Nc1cccc(Cl)c1,-0.8,-3.2,7.0,-6.3
CCOc1cc(/C=N\Nc2ccc([N+](=O)[O-])cc2)ccc1OCC(=O)Nc1ccc(C)c(C)c1,-0.6,34.6,-7.7,11.8
CSc1nnc(C)c(/C=C/Nc2ccc(F)cc2)n1,-0.5,89.3*[fluorescence artefact?],-4.7,8.4
CC(C)(C)NC(=O)C1Cc2ccccc2CN1C(=O)Nc1cccc(Cl)c1 (centres undefined),6.2,5.9,-9.2,12.8
CSCc1cc(N2CCOCC2)nc(SCc2ccc(Cl)c(Cl)c2)n1,0.7,8.9,0.9,1.4
N#C/C(=C/c1ccc(N2CCCC2)c([N+](=O)[O-])c1)c1nc2ccccc2[nH]1,11.7,45.0*,-6.7,11.7
CCOC(=O)C1=C(Nc2ccc(Br)cc2)CC(C)(O)C(C(=O)OCC)C1c1ccccc1 (centres undefined),2.8,10.1,-3.7,6.9
Cc1c(Cc2ccccc2)sc(NC(=O)c2ccco2)c1C(N)=O,24.8*,5.1,-18.1,17.6
CCCN1C(=O)/C(=C/C=C2\N(CC)c3ccccc3C2(C)C)SC1=S,-5.5,136.2*[fluorescence artefact?],1.7,2.4
CCCc1cc(-n2ccnc2)n2c(nc3ccccc32)c1C#N,4.3,117.5*[fluorescence artefact?],-2.8,-0.4
COC(=O)c1ccc(COC(=O)CCc2nc(-c3ccccc3)c(-c3ccccc3)o2)cc1,2.2,9.1,-13.1,12.8
CCOC(=O)N1CCN(S(=O)(=O)c2ccc3c(c2)oc(=O)n3C)CC1,-4.4,40.7*,3.9,-7.2
COc1cccc(C2C3CN(C)CC=C3C(C#N)=C(N)C2(C#N)C#N)c1OC (centres undefined),0.8,84.5*[fluorescence artefact?],4.4,-6.2
CS(=O)(=O)N(CC(=O)N1CCN(c2ccc(F)cc2)CC1)c1ccc(F)c(Cl)c1,-0.7,17.6,-10.1,10.9
COc1ccc(N2CCN(c3nc(=S)n(-c4ccccc4)c(C)c3C(C)=O)CC2)cc1,5.2,40.0*,-4.6,3.3
COc1ccc2cc(CN(CC3CCCO3)S(=O)(=O)c3ccccc3Cl)c(=O)[nH]c2c1 (centres undefined),-0.2,4.9,-5.1,4.6
Cc1cc(-n2ccnc2)n2c(nc3ccccc32)c1C#N,-0.1,21.2,-2.7,3.1
Cc1noc(C)c1C(=O)Nc1ccc(F)cc1F,-0.6,9.6,-5.8,8.0
Cn1c(=O)cc(SCC(=O)NCCCN2CCN(c3ccc(F)cc3)CC2)c2ccccc21,-10.3,1.2,2.7,-5.1
SMILES,FAK inh,Rev-RRE block,LYP act,LYP inh 2
CC(C)c1ccc2nc3sc(C(=O)N4CCc5ccccc5C4)c(N)c3cc2c1,-8.2,56.6*,-4.0,6.8
c1cc2c3c(cccc3c1)C(N1CCN(C3=Nc4cccc5cccc3c45)CC1)=N2,13.8,40.0*,-15.2,10.8
OC(CSc1c(Cl)cccc1Cl)CN1CCN(c2ccc(F)cc2)CC1 (centres undefined),1.7,6.2,-1.4,4.4
COc1ccc(CSc2nnc(C)n2N)cc1,1.5,47.1*,1.0,-0.6
N#C/C(=C/N1CCOCC1)c1ccccc1,2.0,4.8,6.9,-6.3
CCOC(=O)C1=C(CSc2nc(-c3ccccc3)ccc2C#N)OC(N)=C(C#N)C1c1ccc(OC)cc1 (centres undefined),-3.0,44.0*,-7.9,4.7
O=C(CN(C(=O)CNC(=O)c1ccco1)c1ccc(Cl)c(Cl)c1)NC1CCCCC1,-1.4,5.5,-0.3,0.3
CCc1ccc(C2C(C#N)=C(N)SC(N)=C2C#N)cc1,0.2,41.2*,5.8,-6.5
CCN1CC=C2C(C#N)=C(N)C(C#N)(C#N)[C@H](c3cccc(OC)c3OC)[C@H]2C1,1.8,65.1*,0.1,1.2
O=C1S/C(=C\c2ccc(N3CCOCC3)o2)C(=O)N1Cc1ccc(F)cc1,-4.1,117.2*[fluorescence artefact?],-6.4,8.7

# From PubChem
